Shown are actives, neighbours in structure and some others; about 12% of the full set was active somewhere.
ABCG2 block: inhibitors of human ABCG2 transporter, ABCB1 counter-screen; IgMXP3 cells, JC-1 efflux, flow cytometry; Q9UNQ0; 190,000 tested, 0.1% active; AID 1325; inhibition, % at 6.6 µM;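 active = inhibition above 80%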;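 note: 0% = DMSO and 100% = nicardipine control wells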
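material = IgMXP3 (ABCG2) plus far-red-tagged CCRF-Adr (ABCB1) cells | amount = 3 million cells/mL, equal mix of both lines | also added = JC-1 transporter substrate | dosing = one concentration, 6.6 µM final | schedule = 10 min at 25 °C | measured by = flow cytometric JC-1 green MFI at 530 nm | read-out basis = percent efflux inhibition, scaled nicardipine 100% to DMSO 0%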
WT yeast gro inh: growth inhibition of WT yeast, mitochondrial fusion screen | mitochondrial fusion phenotypic screen, WT strain | inhibition, % at 10 µM | 190,000 tested, 2.1% active; in the data active = inhibition above about 58%; tested in S. cerevisiae
ABCB1 block: inhibitors of human ABCB1 transporter, ABCG2 counter-screen | CCRF-Adr cells, JC-1 efflux, flow cytometry | inhibition, % at 6.6 µM | 190,000 tested, 0.067% active; in the data active = inhibition above about 40%;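 note: 0% = vehicle and 100% = reference inhibitor; higher value means more JC-1 retained so stronger ABCB1 efflux block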
Lmaj promast: inhibitors of Leishmania major promastigote growth; Leishmania major promastigotes, resazurin fluorescence viability; inhibition, % at 10 µM; 200,000 tested, 9% active; AID 1063; in the data active = inhibition above about 50%;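 note: promastigotes grown with compound for 44 hours at 28 °C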
RAM network inh: blocks the yeast RAM network | S. cerevisiae dse1pr::URA3 reporter, 5-FOA growth OD615, 2 d; analog-sensitive cbk1-as2 kinase mutant strain | inhibition, % at 50 µM | 190,000 tested, 1.8% active | AID 868;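 active = inhibition above a set limit, 3 SD over mean compound inhibition, cut at about 8.4% in these data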;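 note: 0% = DMSO-only wells with no growth and 100% = 10 µM 1-NA-PP1 full growth; inhibition rescues growth on 5-FOA so higher OD means more RAM inhibition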
Starred values were filed as active, the others as inactive.

SMILES	ABCG2 block	WT yeast gro inh	ABCB1 block	Lmaj promast	RAM network inh
Cc1ccc2c(Cl)cc(Cl)c(OCC(=O)Nc3ccc(C)c(S(=O)(=O)N(C)C)c3)c2n1	68	6	4	68*	5
S=C(Nc1cccnc1)NC1CCCC1	7	-5	0	1	0
COc1cc(CNC(C)C)c(Br)cc1OC1CCCC1	2	-7	1	6	0
Oc1c(C(c2ccccc2Cl)N2CCCC2)ccc2cccnc12 (stereo not drawn)	-2	2	-1	100*	0
COc1ccc(C(=O)/C=C/C(=O)N(CC(=O)NC2CCCCC2)Cc2ccccc2)c(O)c1	1	41	1	44	3
Cc1ccc(S(=O)(=O)c2c(N)n(NC(=O)C3CC3)c3nc4ccccc4nc23)cc1	-1	1	0	3	0
Cc1ccc(Nc2ccc(-n3ccnc3)nn2)cc1C	3	69*	0	32	1
CCN(CC)S(=O)(=O)c1cc(C(=O)OCC(=O)NC2CCCc3ccccc32)ccc1C (stereo not drawn)	8	19	1	51*	7
O=C(Nc1ccc(Cl)c(Cl)c1)N(Cc1cccnc1)Cc1ccco1	17	16	0	100*	1
CC1CCCN(S(=O)(=O)c2ccc(C(=O)Nc3ccccc3-c3nc4ccccc4[nH]3)cc2)C1 (stereo not drawn)	0	0	0	-6	9.8*
COc1ccc(C(=O)CSc2nnc(C3CCCCC3)n2N)c(OC)c1	17	12	1	53*	1
Cc1ccc(N2CCN(S(=O)(=O)N3CCCCC3)CC2)cc1Cl	11	-5	0	76*	0
COc1cccc(/C=N/NC(=O)CSc2ccccc2C)c1O	16	7	0	98*	0
COc1ccc(N2CCN(C(c3cccs3)C(C)NS(C)(=O)=O)CC2)cc1 (stereo not drawn)	5	2	1	-7	1
COc1ccccc1NS(=O)(=O)c1ccc(N/N=C/C=C/c2ccccc2[N+](=O)[O-])c([N+](=O)[O-])c1	0	4	-1	50*	6
O=C(O)Cc1sc(-c2ccccc2Cl)nc1-c1ccccc1	10	-23	1	-16	4
COc1ccc(NC(=O)C23CC4CC(C2)CC(n2cnc(Br)n2)(C4)C3)c(C)c1	2	-54	0	-4	-1
Cc1ccc(S(=O)(=O)NC(CC(C)C)C(=O)NCc2ccco2)cc1 (stereo not drawn)	2	13	0	3	1
COc1cc(CNc2ccc(CNc3ncn[nH]3)cc2)ccc1OCC(=O)NC(C)(C)C	5	18	2	-1	2
COc1ccccc1CNC(=O)c1csc(Cc2ccc(Cl)cc2)n1	3	28	1	11	8.7*
CCc1ccc(CN(C)C(=O)CCc2nc3ccccc3n(-c3ccc(OC)cc3)c2=O)cc1	4	58*	-1	49	2
CCn1nnc(NC(=O)C(c2ccccc2)c2ccccc2)n1	1	-3	0	-6	0
Cc1ccc(C(C(=O)Nc2ccc3c(c2)OCO3)N(C)C(=O)Cc2c[nH]c3ccccc23)cc1 (stereo not drawn)	8	30	2	70*	5
O=C1C(Cl)=C(N2CCN(Cc3ccccc3)CC2)C(=O)N1Cc1ccccc1	4	32	2	92*	2
O=C1C(Nc2ccccc2)=C/C(=N/S(=O)(=O)c2cccs2)c2ccccc21	-2	99*	0	101*	1
SMILES	ABCG2 block	WT yeast gro inh	ABCB1 block	Lmaj promast	RAM network inh
O=C(NCc1ccc(Cl)cc1)C(=O)NCC(c1cccnc1)N1CCN(c2ccc(F)cc2)CC1 (stereo not drawn)	2	27	2	94*	-1
O=C(Nc1ccc(Cl)cn1)C1CC1	5	3	1	-1	1
O=C(COC(=O)c1ccc(F)cc1F)Nc1ccc2[nH]c(=O)[nH]c2c1	-1	2	1	3	6
COc1ccccc1OCc1ccc(C(=O)NC(C)(C)C)o1	1	4	0	3	-1
NC(=O)CSc1nnc2ccc(-c3ccc(F)cc3)nn12	2	6	0	-6	1
CC1(C)Cc2cccc(OCC(=O)N3CCN(S(=O)(=O)c4ccccc4)CC3)c2O1	4	6	1	-1	1
Cc1cc(Nc2ccccc2)nc(NCc2ccccc2)n1	28	64	0	100*	4
CN(C)S(=O)(=O)c1ccc(N2CCCC2)c(C(=O)Nc2nc3c(ccc4ccccc43)s2)c1	-5	-19	1	97*	6
CC(=O)Nc1nnc(Cc2c[nH]c3ccccc23)s1	4	-5	0	2	0
COc1cc2cc(CN(Cc3cccs3)C(=S)Nc3ccccc3)c(=O)[nH]c2cc1OC	-2	7	0	81*	6
Cc1ccc(C(NC(=O)/C=C\c2ccc3c(c2)OCO3)C(=O)Nc2ccc3c(c2)OCO3)cc1 (stereo not drawn)	2	14	0	100*	4
Cc1cc(C(C)(C)C)oc1C(=O)N(CC(=O)NC1CCCC1)c1c(C)cccc1C	1	-20	0	24	7
O=C(CSc1nc2cc(Cl)ccc2c(=O)n1Cc1ccco1)Nc1ccc(S(=O)(=O)N2CCOCC2)cc1	-3	-9	-1	44	9.1*
COc1cccc(C(c2nnnn2Cc2ccccc2)N2CCN(C(=O)c3ccco3)CC2)c1OC (stereo not drawn)	1	3	1	79*	0
CCNc1nc(NC(C)C)nc(N(C#N)CCOc2ccc(Cl)cc2Cl)n1	2	80*	-1	97*	2
CCC(C)[C@@H](C(=O)Nc1ccc2c(c1)OCO2)N1Cc2ccccc2C1=O (stereo partly drawn)	5	14	1	61*	1
CCCCNC(=O)c1cc2c(-c3ccc(Cl)cc3)nn(C)c2s1	1	3	0	-1	3
CCOc1ccc(OCC)c(NC(=O)Cn2c(C)nc3ccccc3c2=O)c1	25	16	1	40	0
COc1ccc2c(CC(=O)Nc3ccc(OC)c(NS(=O)(=O)c4ccc(F)cc4)c3)coc2c1	5	-25	1	57*	4
CCOC(=O)C1=C(C(F)(F)F)Nc2ncnn2C1c1cc(OC)ccc1OC (stereo not drawn)	2	-12	0	-6	3
O=C(Nc1cc(Sc2nc3ccccc3s2)cc([N+](=O)[O-])c1)c1cccc(F)c1F	3	22	0	73*	4
O=C(CCCC(=O)N(c1ccc2c(c1)OCCO2)C(C(=O)NC1CCCCC1)c1ccc(Cl)cc1)Nc1ccccn1 (stereo not drawn)	6	4	1	58*	4
CC(C)Oc1cccc(C(=O)C2CCCN(C(=O)CCn3cnnn3)C2)c1 (stereo not drawn)	1	-17	0	-6	-1
CC/C(O)=C1\C(=O)CC(c2ccccc2)CC1=NC(C)C (stereo not drawn)	10	-10	3	59*	-1
Cc1cccc(C)c1OCCNC(=O)CCC(=O)c1ccccc1	4	-2	1	-6	0
